The values below come from ChEMBL document CHEMBL1123761, “Inhibition of the mammalian beta-lactamase renal dipeptidase (dehydropeptidase-I) by (Z)-2-(acylamino)-3-substituted-propenoic acids” (J Med Chem, 1987).

A word on the inhibition: it is the drop in the measured response relative to a control, in per cent. The low end stands for a weak effect, the high end for a strong effect.

Each structure is given as a SMILES string. Non-standard residues stand in square brackets, D forms with d. Residues, ends and D or L forms follow the SMILES beside them. *: point of attachment. Isovaleryl = CC(C)CC(=O)*; Dhb = C/C=C(\N)C(=O)O; Butyryl = CCCC(=O)*

The assay concerns the target T1, Dipeptidase 1 (Sus scrofa) (UniProt P22412).
T1 sequence (whole entry): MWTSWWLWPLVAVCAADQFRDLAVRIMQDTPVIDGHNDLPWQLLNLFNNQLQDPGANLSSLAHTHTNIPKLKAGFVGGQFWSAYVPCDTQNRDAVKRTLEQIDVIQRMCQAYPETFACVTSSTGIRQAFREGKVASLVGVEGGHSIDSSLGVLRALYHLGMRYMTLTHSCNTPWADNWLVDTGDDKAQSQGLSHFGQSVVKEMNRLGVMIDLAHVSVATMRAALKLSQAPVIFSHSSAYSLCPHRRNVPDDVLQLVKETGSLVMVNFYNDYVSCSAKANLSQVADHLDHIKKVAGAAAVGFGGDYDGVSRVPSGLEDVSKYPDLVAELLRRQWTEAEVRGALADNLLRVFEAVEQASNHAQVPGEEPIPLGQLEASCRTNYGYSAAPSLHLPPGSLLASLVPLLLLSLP
Kind of assay: Inhibitory activity against beta-lactamase renal dipeptidase at a concentration of 100 uM. In outline:
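Inhibitor was incubated with solubilized renal dipeptidase (50–75% ammonium sulfate fraction, 5 µg) in 50 mM MOPS pH 7.1 for 5 min at 37 °C. Glycyldehydrophenylalanine was then added to 50 µM. Rate was followed as the absorbance decrease at 275 nm over 10 min and compared with the uninhibited rate.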
Take `C/C=C(\NC(=O)c1ccco1)C(=O)O`: the inhibition turned out to be 57%.
The same measure for `CO/C=C(\NC(=O)c1ccccc1)C(=O)O`: 23%.
The result for `C/C=C(\NC(=O)C(CCC)CCC)C(=O)O` reads 13%; that for `C/C=C(\NC(=O)C12CC3CC(CC(C3)C1)C2)C(=O)O`, 3%.
Compound `CC(C)=C(NC(=O)c1ccccc1)C(=O)O` returned an inhibition of 4%.
`O=C(O)/C(=C/Cl)NC(=O)c1ccccc1`: the inhibition was 36%.
The same measure for `C/C=C(\NC(=O)/C=C/C=C/C)C(=O)O`: 0%.
As for `C/C=C(\NC(=O)CNC(=O)CCC)C(=O)O` (Butyryl-Gly-[Dhb]-OH), the inhibition is 5%.
The same measure for `C/C=C(\NC(=O)CCCCCCCCCCCCC)C(=O)O`: 45%; for `C/C=C(\NC(=O)COc1ccccc1)C(=O)O`: 3%; for `C/C=C(\NC(=O)C(C)(C)C)C(=O)O`: 0%.
The result for `C[C@H](N)C(=O)N/C(=C\Cl)C(=O)O` reads 6%; that for `C/C=C(\NC(=O)C1(C)CCCCC1)C(=O)O`, 11%; that for `C/C=C(\NC(=O)CCCC(=O)N(C)C)C(=O)O`, 46%.
The result for `C/C=C(\NC(=O)CCCCC(C)C)C(=O)O` reads 57%.
In turn, `O=C(CO)N/C(=C\c1ccccc1)C(=O)O` registered an inhibition of 4%.
Turning to `C/C=C(\NC(=O)CC1CC2CCC1C2)C(=O)O` (stereo not drawn), the inhibition worked out at 54%.
The result for `C/C=C(\NC(=O)C1C(C(C)(C)C)C1(C)C)C(=O)O` (stereo not drawn) reads 44%; that for `C/C=C(\NC(=O)CCC1CCCO1)C(=O)O` (stereo not drawn), 51%.
The same measure for `C/C=C(\NC(=O)CCCCCCCCC)C(=O)O`: 58%; for `C/C=C(\NC(=O)C1C(C=C(C)C)C1(C)C)C(=O)O` (stereo not drawn): 15%.
Compound `C/C=C(\NC(=O)CNC(=O)CC(C)C)C(=O)O` (Isovaleryl-Gly-[Dhb]-OH) returned an inhibition of 5%.
As for `C/C=C(\NC(=O)CCCCC)C(=O)O`, the inhibition is 54%.
